Data on 8 compounds can be found in ChEMBL document CHEMBL1124532, “Angiotensin converting enzyme inhibitors: spirapril and related compounds” (J Med Chem, 1989).

Usually IC50 stands for the point on the concentration scale where inhibition reaches its midpoint. Low values mean greater potency in that assay, high ones weaker potency in that assay.

Structures are written as SMILES.

For assay [1], the target named is T1, Angiotensin-converting enzyme (Homo sapiens, UniProt P12821). The assay is described as follows: (§1) Compound tested in vitro for inhibition of Angiotensin I converting enzyme.
Assay [2] has as its target T2, Angiotensin-converting enzyme (Rattus norvegicus) (UniProt P47820).
T2 sequence (whole entry): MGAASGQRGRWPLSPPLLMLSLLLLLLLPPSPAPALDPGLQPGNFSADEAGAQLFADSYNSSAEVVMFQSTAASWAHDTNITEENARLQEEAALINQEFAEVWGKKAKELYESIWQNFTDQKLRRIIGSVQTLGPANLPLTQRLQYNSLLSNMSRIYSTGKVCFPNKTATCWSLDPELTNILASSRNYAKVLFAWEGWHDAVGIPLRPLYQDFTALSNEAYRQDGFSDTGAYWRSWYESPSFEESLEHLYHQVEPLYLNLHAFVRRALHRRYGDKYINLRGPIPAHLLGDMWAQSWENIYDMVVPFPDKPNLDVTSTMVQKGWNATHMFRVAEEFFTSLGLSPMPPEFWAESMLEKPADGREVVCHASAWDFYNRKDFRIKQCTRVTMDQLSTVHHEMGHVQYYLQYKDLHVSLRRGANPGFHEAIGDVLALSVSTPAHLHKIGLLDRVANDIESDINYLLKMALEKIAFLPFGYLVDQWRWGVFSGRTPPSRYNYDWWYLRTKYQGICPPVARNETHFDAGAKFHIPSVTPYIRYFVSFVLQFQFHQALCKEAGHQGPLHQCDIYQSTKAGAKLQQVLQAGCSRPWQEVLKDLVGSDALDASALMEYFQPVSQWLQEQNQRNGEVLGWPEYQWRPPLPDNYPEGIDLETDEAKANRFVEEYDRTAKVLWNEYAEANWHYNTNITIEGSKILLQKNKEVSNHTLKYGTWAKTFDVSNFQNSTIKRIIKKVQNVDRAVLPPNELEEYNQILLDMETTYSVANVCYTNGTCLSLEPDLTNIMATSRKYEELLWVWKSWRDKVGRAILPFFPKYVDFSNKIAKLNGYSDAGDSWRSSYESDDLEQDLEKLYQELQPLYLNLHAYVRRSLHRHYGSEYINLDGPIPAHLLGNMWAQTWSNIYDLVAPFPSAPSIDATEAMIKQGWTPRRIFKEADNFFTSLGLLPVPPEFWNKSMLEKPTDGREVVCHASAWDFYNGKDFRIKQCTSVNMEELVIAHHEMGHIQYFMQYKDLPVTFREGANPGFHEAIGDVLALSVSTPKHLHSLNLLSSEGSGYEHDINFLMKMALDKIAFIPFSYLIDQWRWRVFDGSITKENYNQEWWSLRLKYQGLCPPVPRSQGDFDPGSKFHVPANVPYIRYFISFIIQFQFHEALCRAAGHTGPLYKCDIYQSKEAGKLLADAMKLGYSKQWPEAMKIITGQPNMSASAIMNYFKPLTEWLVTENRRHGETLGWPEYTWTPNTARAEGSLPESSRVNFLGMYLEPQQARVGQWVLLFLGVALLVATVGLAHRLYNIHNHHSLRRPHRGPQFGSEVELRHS
Put plainly: Compound tested in vivo for inhibition of Angiotensin I converting enzyme in rat. It is filed as organism-based. A digest of the protocol:
(§2)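 Male Sprague-Dawley rats (280–365 g) anesthetized with inactin (100 mg/kg ip) or dial urethane, with carotid blood pressure recorded. AI 1 µg/kg iv was given before and 5 min after each cumulative iv drug dose (3, 10, 30 µg/kg; EtOH/saline, ≤12% EtOH). Percent of control pressor response was regressed on log dose to give ID50 per animal, then averaged.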

Assay [3] has as its target T2, Angiotensin-converting enzyme (Rattus norvegicus). Put plainly: Compound tested in vivo for inhibition of angiotensin converting enzyme in rat. It is filed as organism-based. A digest of the protocol:
as §2

Assay [4] in a line: Compound tested in vitro for inhibition of Angiotensin I converting enzyme in rat. The procedure, abridged:
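Cushman–Cheung method using crude ACE enzyme preparations, with batches varying over the study period. IC50 was determined, and a reference ACE inhibitor was assayed concurrently in each run.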

Assay [5] deals with T3, Angiotensin-converting enzyme (Rattus norvegicus, UniProt P47820).
T3 sequence (P47820 whole entry): T2 sequence (whole entry)
The assay is described as §1. A digest of the protocol: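 In vitro ACE inhibition by the Cushman–Cheung procedure using crude enzyme preparations whose batches varied over time. IC50 determined with a reference inhibitor run concurrently.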

The next assay is filed under the species Canis familiaris. The assay is described as follows: Compound was tested for its efficacy in dog. It is filed as functional, Canis lupus familiaris.
For assay [6], the target named is T1, Angiotensin-converting enzyme. The assay is described as follows: Compound was tested for inhibitory activity against angiotensin converting enzyme when administered intravenously to anesthetized dogs. The settings on record: Canis lupus familiaris; target entry is the homologue from another species.

T1 sequence (P12821 whole entry): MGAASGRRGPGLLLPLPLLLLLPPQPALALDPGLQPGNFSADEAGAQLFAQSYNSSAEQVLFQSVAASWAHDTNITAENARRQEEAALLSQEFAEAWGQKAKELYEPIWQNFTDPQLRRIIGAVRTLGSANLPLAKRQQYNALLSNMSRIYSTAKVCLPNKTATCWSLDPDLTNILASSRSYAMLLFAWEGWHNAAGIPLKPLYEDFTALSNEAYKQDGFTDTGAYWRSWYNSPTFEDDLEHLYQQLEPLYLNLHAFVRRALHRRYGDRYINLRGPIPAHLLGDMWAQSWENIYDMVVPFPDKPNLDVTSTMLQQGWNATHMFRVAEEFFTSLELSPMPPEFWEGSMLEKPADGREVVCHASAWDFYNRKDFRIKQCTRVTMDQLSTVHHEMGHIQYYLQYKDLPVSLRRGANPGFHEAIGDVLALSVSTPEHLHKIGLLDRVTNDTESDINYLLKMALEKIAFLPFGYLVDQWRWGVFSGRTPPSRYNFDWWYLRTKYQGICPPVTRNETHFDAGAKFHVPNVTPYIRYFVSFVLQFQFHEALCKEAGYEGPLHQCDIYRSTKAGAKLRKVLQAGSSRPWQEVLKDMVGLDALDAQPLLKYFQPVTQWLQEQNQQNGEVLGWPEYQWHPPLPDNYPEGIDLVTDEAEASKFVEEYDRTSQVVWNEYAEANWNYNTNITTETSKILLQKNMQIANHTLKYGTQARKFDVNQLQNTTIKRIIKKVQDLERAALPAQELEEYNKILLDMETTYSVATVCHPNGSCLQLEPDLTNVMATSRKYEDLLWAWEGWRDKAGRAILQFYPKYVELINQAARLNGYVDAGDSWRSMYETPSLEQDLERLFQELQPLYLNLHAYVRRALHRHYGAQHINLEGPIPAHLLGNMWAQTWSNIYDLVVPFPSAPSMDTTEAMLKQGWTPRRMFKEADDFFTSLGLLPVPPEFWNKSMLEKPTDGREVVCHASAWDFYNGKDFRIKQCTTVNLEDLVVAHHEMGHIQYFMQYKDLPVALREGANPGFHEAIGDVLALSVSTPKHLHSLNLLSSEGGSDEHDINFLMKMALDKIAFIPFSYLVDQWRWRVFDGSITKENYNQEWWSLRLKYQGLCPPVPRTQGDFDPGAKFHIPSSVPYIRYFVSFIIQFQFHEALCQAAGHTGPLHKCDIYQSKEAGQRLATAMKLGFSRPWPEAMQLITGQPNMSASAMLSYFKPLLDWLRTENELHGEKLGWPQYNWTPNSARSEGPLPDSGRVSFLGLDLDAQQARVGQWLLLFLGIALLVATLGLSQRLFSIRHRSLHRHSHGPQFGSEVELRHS

Compound `NCCCC[C@H](N[C@@H](CCc1ccccc1)C(=O)O)C(=O)N1CC2(C[C@H]1C(=O)O)SCCS2` had an IC50 in assay [1] of 0.5 nM. Further, the ID50 in assay [2] amounted to 0.01 mg/kg.

With `CCOC(=O)[C@H](CCc1ccccc1)N[C@@H](C)C(=O)N1CCC[C@H]1C(=O)O`, the ID50 in assay [3] was 0.057 mg/kg.

With `CCOC(=O)C(CCc1ccccc1)N[C@@H](C)C(=O)N1CC2(C[C@H]1C(=O)O)SCCS2` (stereo partly drawn), the IC50 in assay [4] was 92 nM.

The compound `CCOC(=O)[C@H](CCc1ccccc1)NCC(=O)N1CC2(C[C@H]1C(=O)O)SCCS2` came in with an ID50 in assay [2] of 0.221 mg/kg.

Turning to `NCCCC[C@H](N[C@@H](CCc1ccccc1)C(=O)O)C(=O)N1CCC[C@H]1C(=O)O` [LISINOPRIL ANHYDROUS], inhibition in assay [4] was half-maximal at 1.2 nM (IC50).

In the case of `CCOC(=O)[C@H](CCc1ccccc1)N[C@@H](CCCCN)C(=O)N1CC2(C[C@H]1C(=O)O)SCCS2`, half-maximal inhibition in assay [1] (IC50) was put at 200 nM. Also, the ID50 in assay [2] turned out to be 0.01 mg/kg.

As to `CCOC(=O)[C@H](CCc1ccccc1)N[C@@H](C)C(=O)N1CC2(C[C@H]1C(=O)O)SCCS2`, half-maximal inhibition in assay [5] (IC50) required 67 nM. This compound also gave an Efficacy in the assay listed under Canis familiaris of 0.3 mg/kg. The ID50 in assay [3] amounted to 0.016 mg/kg; in assay [6], 0.3 mg/kg.

In assay [2], `C[C@H](N[C@@H](CCc1ccccc1)C(=O)O)C(=O)N1CCC[C@H]1C(=O)O` yielded an ID50 of 0.015 mg/kg.
